{"source": "PubChem BioAssay", "note": "Active and inactive are the calls of the source.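 How the source made its calls, unless noted: active means duplicate-averaged activation above buffer control mean plus 5 SD of those controls; inactive means the rest.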"}
{"tested_on": "not listed separately", "test": "thallium flux activation in parental CHO cells, counter-screen for KCNQ1 potentiator project (AID 493006)", "conditions": "parental CHO-K1 cells, FluxOR thallium flux, at 10 µM; active compounds read high", "in_short": "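Assay system: Untransfected host CHO-K1 cells with FluxOR thallium dye | Probe or stimulus: Potassium/thallium depolarization pulse | Schedule: Overnight 37 °C plating, 90 min RT dye, 20 min compound | Detection: Kinetic thallium-flux fluorescence | Read-out: Max-minus-min fluorescence over baseline, percent of buffer-to-R-L3 span | Benchmarks: Low control buffer, high control R-L3 activator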"}
{"smiles": "Cc1[nH]n(-c2ccccc2)c(=O)c1/C=N/N(c1ccccc1)c1ccccc1", "outcome": "inactive"}
{"smiles": "COc1ccc(OC)c(NC(=O)C(=O)NNC(=O)COc2ccc(Br)cc2C)c1", "activation": "520% (active)"}
{"smiles": "O=C(COC(=O)CNC(=O)c1ccc(Cl)cc1Cl)Nc1cccc(S(=O)(=O)N2CCCC2)c1", "outcome": "inactive"}
{"smiles": "COC(=O)c1c(NC(=S)Nc2ccc(F)cc2[N+](=O)[O-])sc2c1CCCCC2", "activation": "160% (active)"}
{"smiles": "CCn1c(CSc2nc3ccccc3n2C)nc2ccccc21", "outcome": "inactive"}
{"smiles": "CCOC(=O)c1nnn(CC(=O)Nc2cc(Cl)ccc2C)c1C(=O)OCC", "activation": "164% (active)"}
{"smiles": "CCC(C)c1ccccc1NC(=S)NC(=O)c1ccco1", "note": "(stereo not given)", "activation": "400% (active)"}
{"smiles": "CCOC(=O)c1sc2nc(C)nc(SCC(=O)N(C)C3CCS(=O)(=O)C3)c2c1C", "note": "(stereo not given)", "outcome": "inactive"}
{"smiles": "CCOc1ccc2nc(Nc3nc4ccc(NC(C)=O)cc4s3)sc2c1", "outcome": "inactive"}
{"smiles": "CCOC(=O)c1sc(NN=C(C(=O)OC)C(=O)OC)c(C(=O)OCC)c1C", "activation": "185% (active)"}
{"smiles": "Cc1cc(C(=O)NN)n[nH]1", "outcome": "inactive"}
{"smiles": "Cc1ccc(OCCCC(=O)NCc2ccco2)c(C)c1", "outcome": "inactive"}
{"smiles": "Cc1ccc(-c2c(=O)n(O)c3ccccc3[n+]2[O-])cc1", "activation": "202% (active)"}
{"smiles": "COc1ccc(-c2csc(N(CCCN(C)C)C(=O)c3ccccc3Cl)n2)cc1", "outcome": "inactive"}
{"smiles": "Cc1cc(C)cc(OCC(O)Cn2nc(C)cc2C)c1", "note": "(stereo not given)", "outcome": "inactive"}
{"smiles": "CC(C)(C)NCC(O)COc1ccccc1C(C)(C)C", "note": "(stereo not given)", "outcome": "inactive"}
{"smiles": "CC/C(=N\\NC(=S)Nc1cccc(C)c1)c1ccccc1", "outcome": "inactive"}
{"smiles": "COc1ccc(NC(=O)CC2C(=O)N(c3ccc(Cl)cc3)C(=S)N2NC(=O)c2cccc(F)c2)cc1", "note": "(stereo not given)", "outcome": "inactive"}
{"smiles": "CCOC(=O)c1c(NC(=S)NC)sc2c1CC(C)(C)SC2", "activation": "498% (active)"}
{"smiles": "CCOC(=O)Cc1cc(=O)n2[nH]c(C)c(-c3ccc(Cl)cc3)c2n1", "outcome": "inactive"}
{"smiles": "O=C(COc1ccccc1)NC(=S)N1CCc2ccccc21", "outcome": "inactive"}
{"smiles": "Cn1ncc2c(O/N=C(\\N)c3ccc(C(F)(F)F)cc3)ncnc21", "outcome": "inactive"}
{"smiles": "O=c1c2cc(Br)ccc2nc(-c2ccc([N+](=O)[O-])cc2)n1O", "activation": "346% (active)"}
{"smiles": "COc1ccc(-c2csc(NC(=S)NC(=O)c3cccs3)n2)cc1OC", "outcome": "inactive"}
{"smiles": "CC(c1ccccc1C(O)(c1ccccc1)c1ccccc1)N(C)C", "note": "(stereo not given)", "outcome": "inactive"}
{"smiles": "CC(C)(C)c1cc(-c2csc(Nc3ccccc3)[n+]2Cc2ccc(C(=O)O)cc2)cc(C(C)(C)C)c1O", "activation": "327% (active)"}
{"smiles": "Cc1ccc(CN2CCN(/N=C/C(Br)=C\\c3ccccc3)CC2)cc1", "outcome": "inactive"}
{"smiles": "CCCS(=O)(=O)c1c(S(=O)(=O)CCC)c2ccc(C(N)=O)cn2c1C(=O)c1ccccc1", "outcome": "inactive"}
{"smiles": "C=C(C)CNC(=S)Nc1nc2c(cc1C(=O)OCC)CCCC2", "activation": "143% (active)"}
{"smiles": "COc1cc(C2C(C#N)=C(N)Oc3cc(O)ccc32)cc2c1OCO2", "note": "(stereo not given)", "outcome": "inactive"}
{"smiles": "C=CCn1c(O)c(N=NC(=S)Nc2ccccc2C)c2cc(S(=O)(=O)N3CCOCC3)ccc21", "activation": "218% (active)"}
{"smiles": "CC(=O)c1c(N2CCOCC2)[nH]c(-c2ccccc2)nc1=S", "activation": "202% (active)"}
{"smiles": "Cc1nc(SCC(=O)NCC2CCCO2)c2c3c(sc2n1)CCCC3", "note": "(stereo not given)", "activation": "158% (active)"}
{"smiles": "CN1CCN(CC/C=C2/c3ccccc3Sc3ccc(S(=O)(=O)N(C)C)cc32)CC1", "outcome": "inactive"}
{"smiles": "COc1ccc(CN(C)CC(=O)Nc2ccc(Cl)cc2C(F)(F)F)c(OC)c1", "outcome": "inactive"}
{"smiles": "CCCn1c(=S)[nH]c2ccc(C(F)(F)F)cc21", "activation": "158% (active)"}
{"smiles": "COC(=O)c1ccc(COC(=O)c2ccccn2)cc1", "outcome": "inactive"}
{"smiles": "O=C(NC1CCCC1)C(c1cccnc1)N(C(=O)c1csnn1)C1CC1", "note": "(stereo not given)", "outcome": "inactive"}
{"smiles": "COc1ccc(CCNC(=O)c2ccc(N(C)S(=O)(=O)c3ccc(C)cc3)cc2)cc1OC", "outcome": "inactive"}
{"smiles": "O=C(N/N=C/c1ccc(Sc2ccccn2)o1)c1cc2ccccc2cc1O", "activation": "213% (active)"}
{"molecular_target": "Potassium voltage-gated channel subfamily KQT member 1 (Homo sapiens) (UniProt P51787)", "sequence (P51787 whole entry, looked up)": "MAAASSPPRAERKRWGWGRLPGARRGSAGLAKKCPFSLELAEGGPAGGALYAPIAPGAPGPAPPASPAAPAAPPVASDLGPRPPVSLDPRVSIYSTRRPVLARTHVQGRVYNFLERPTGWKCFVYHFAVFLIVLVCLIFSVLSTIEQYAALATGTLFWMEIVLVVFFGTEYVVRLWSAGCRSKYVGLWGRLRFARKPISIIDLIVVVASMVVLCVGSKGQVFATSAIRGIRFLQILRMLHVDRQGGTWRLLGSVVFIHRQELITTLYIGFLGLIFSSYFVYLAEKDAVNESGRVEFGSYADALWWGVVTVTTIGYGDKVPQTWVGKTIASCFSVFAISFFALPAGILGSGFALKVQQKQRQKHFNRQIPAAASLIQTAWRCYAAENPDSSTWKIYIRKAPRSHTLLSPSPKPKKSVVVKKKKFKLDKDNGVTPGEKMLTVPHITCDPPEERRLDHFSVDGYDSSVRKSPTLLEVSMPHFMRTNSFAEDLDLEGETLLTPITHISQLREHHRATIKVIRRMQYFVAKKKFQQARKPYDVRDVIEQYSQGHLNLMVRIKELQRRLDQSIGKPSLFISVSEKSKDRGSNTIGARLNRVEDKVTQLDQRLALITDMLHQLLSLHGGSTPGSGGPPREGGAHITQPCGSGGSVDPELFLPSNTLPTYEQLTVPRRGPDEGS", "test": "KCNQ1 potassium channel potentiators, confirmation, FluxOR thallium flux, CHO cells, duplicates (AID 493007;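 active means potentiation averaged over duplicate wells exceeding buffer-only control mean by more than 3 SD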;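 on outcome: cells depolarized by a potassium plus thallium sulfate stimulus after compound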)", "conditions": "KCNQ1 cell line, FluxOR thallium flux fluorescence, at 10 µM; active compounds read high, % of reference activator effect, buffer zero", "in_short": "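Material: KCNQ1-expressing CHO cell line; Incubation: FluxOR dye loading 90 min, compound exposure 20 min, room temperature; Detection: FluxOR Tl+ flux fluorescence, 10 s baseline plus 110 s recording; Read-out: percent activation between buffer and R-L3 responses; Control set: buffer-only wells as 0% and R-L3 activator as 100%; Replication: duplicate wells per compound.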"}
{"smiles": "Cc1[nH]n(-c2ccccc2)c(=O)c1/C=N/N(c1ccccc1)c1ccccc1", "potentiation": "47% (active)"}
{"smiles": "COc1ccc(OC)c(NC(=O)C(=O)NNC(=O)COc2ccc(Br)cc2C)c1", "potentiation": "346% (active)"}
{"smiles": "O=C(COC(=O)CNC(=O)c1ccc(Cl)cc1Cl)Nc1cccc(S(=O)(=O)N2CCCC2)c1", "outcome": "inactive"}
{"smiles": "COC(=O)c1c(NC(=S)Nc2ccc(F)cc2[N+](=O)[O-])sc2c1CCCCC2", "potentiation": "32.5% (active)"}
{"smiles": "CCn1c(CSc2nc3ccccc3n2C)nc2ccccc21", "outcome": "inactive"}
{"smiles": "CCOC(=O)c1nnn(CC(=O)Nc2cc(Cl)ccc2C)c1C(=O)OCC", "potentiation": "33% (active)"}
{"smiles": "CCC(C)c1ccccc1NC(=S)NC(=O)c1ccco1", "note": "(stereo not given)", "potentiation": "114% (active)"}
{"smiles": "CCOC(=O)c1sc2nc(C)nc(SCC(=O)N(C)C3CCS(=O)(=O)C3)c2c1C", "note": "(stereo not given)", "potentiation": "17.5% (active)"}
{"smiles": "CCOc1ccc2nc(Nc3nc4ccc(NC(C)=O)cc4s3)sc2c1", "outcome": "inactive"}
{"smiles": "CCOC(=O)c1sc(NN=C(C(=O)OC)C(=O)OC)c(C(=O)OCC)c1C", "potentiation": "74.5% (active)"}
{"smiles": "Cc1cc(C(=O)NN)n[nH]1", "outcome": "inactive"}
{"smiles": "Cc1ccc(OCCCC(=O)NCc2ccco2)c(C)c1", "outcome": "inactive"}
{"smiles": "Cc1ccc(-c2c(=O)n(O)c3ccccc3[n+]2[O-])cc1", "potentiation": "25% (active)"}
{"smiles": "COc1ccc(-c2csc(N(CCCN(C)C)C(=O)c3ccccc3Cl)n2)cc1", "outcome": "inactive"}
{"smiles": "Cc1cc(C)cc(OCC(O)Cn2nc(C)cc2C)c1", "note": "(stereo not given)", "outcome": "inactive"}
{"smiles": "CC(C)(C)NCC(O)COc1ccccc1C(C)(C)C", "note": "(stereo not given)", "outcome": "inactive"}
{"smiles": "CC/C(=N\\NC(=S)Nc1cccc(C)c1)c1ccccc1", "potentiation": "104% (active)"}
{"smiles": "COc1ccc(NC(=O)CC2C(=O)N(c3ccc(Cl)cc3)C(=S)N2NC(=O)c2cccc(F)c2)cc1", "note": "(stereo not given)", "outcome": "inactive"}
{"smiles": "CCOC(=O)c1c(NC(=S)NC)sc2c1CC(C)(C)SC2", "potentiation": "126% (active)"}
{"smiles": "CCOC(=O)Cc1cc(=O)n2[nH]c(C)c(-c3ccc(Cl)cc3)c2n1", "outcome": "inactive"}
{"smiles": "O=C(COc1ccccc1)NC(=S)N1CCc2ccccc21", "potentiation": "20% (active)"}
{"smiles": "Cn1ncc2c(O/N=C(\\N)c3ccc(C(F)(F)F)cc3)ncnc21", "outcome": "inactive"}
{"smiles": "O=c1c2cc(Br)ccc2nc(-c2ccc([N+](=O)[O-])cc2)n1O", "potentiation": "147% (active)"}
{"smiles": "COc1ccc(-c2csc(NC(=S)NC(=O)c3cccs3)n2)cc1OC", "potentiation": "40% (active)"}
{"smiles": "CC(c1ccccc1C(O)(c1ccccc1)c1ccccc1)N(C)C", "note": "(stereo not given)", "outcome": "inactive"}
{"smiles": "CC(C)(C)c1cc(-c2csc(Nc3ccccc3)[n+]2Cc2ccc(C(=O)O)cc2)cc(C(C)(C)C)c1O", "potentiation": "54.5% (active)"}
{"smiles": "Cc1ccc(CN2CCN(/N=C/C(Br)=C\\c3ccccc3)CC2)cc1", "outcome": "inactive"}
{"smiles": "CCCS(=O)(=O)c1c(S(=O)(=O)CCC)c2ccc(C(N)=O)cn2c1C(=O)c1ccccc1", "outcome": "inactive"}
{"smiles": "C=C(C)CNC(=S)Nc1nc2c(cc1C(=O)OCC)CCCC2", "outcome": "inactive"}
{"smiles": "COc1cc(C2C(C#N)=C(N)Oc3cc(O)ccc32)cc2c1OCO2", "note": "(stereo not given)", "outcome": "inactive"}
{"smiles": "C=CCn1c(O)c(N=NC(=S)Nc2ccccc2C)c2cc(S(=O)(=O)N3CCOCC3)ccc21", "potentiation": "45% (active)"}
{"smiles": "CC(=O)c1c(N2CCOCC2)[nH]c(-c2ccccc2)nc1=S", "potentiation": "66.5% (active)"}
{"smiles": "Cc1nc(SCC(=O)NCC2CCCO2)c2c3c(sc2n1)CCCC3", "note": "(stereo not given)", "potentiation": "55% (active)"}
{"smiles": "CN1CCN(CC/C=C2/c3ccccc3Sc3ccc(S(=O)(=O)N(C)C)cc32)CC1", "outcome": "inactive"}
{"smiles": "COc1ccc(CN(C)CC(=O)Nc2ccc(Cl)cc2C(F)(F)F)c(OC)c1", "potentiation": "37.5% (active)"}
{"smiles": "CCCn1c(=S)[nH]c2ccc(C(F)(F)F)cc21", "outcome": "inactive"}
{"smiles": "COC(=O)c1ccc(COC(=O)c2ccccn2)cc1", "potentiation": "65% (active)"}
{"smiles": "O=C(NC1CCCC1)C(c1cccnc1)N(C(=O)c1csnn1)C1CC1", "note": "(stereo not given)", "outcome": "inactive"}
{"smiles": "COc1ccc(CCNC(=O)c2ccc(N(C)S(=O)(=O)c3ccc(C)cc3)cc2)cc1OC", "outcome": "inactive"}
{"smiles": "O=C(N/N=C/c1ccc(Sc2ccccn2)o1)c1cc2ccccc2cc1O", "potentiation": "70% (active)"}
